M4 PAM: potentiates acetylcholine response at human M4 receptor; AID 624126; P08173; activation, % at 3 µM; hit rate 0.4% among 360,000; CHO-K1 hM4/Gqi5, Fluo-8 calcium fluorescence, ACh EC20; 0% = ACh EC20, 100% = maximal ACh;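 active = activation above its plate's cutoff, the mean activation of sample wells plus 3 SD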
M5 ag: agonists of human muscarinic M5 receptor (CHRM5); P08912; CHO-K1 hM5 cells, Fluo-8 calcium fluorescence; 0% DMSO wells, 100% maximal acetylcholine response; activation, % at 3 µM; hit rate 0.19% among 360,000;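 active = activation above the run's mean over test compounds plus 3 SD, cut at about 23% in these data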;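 note: signal is peak over basal fluorescence ratio across the kinetic read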
Target sequence (P08912 whole entry, looked up): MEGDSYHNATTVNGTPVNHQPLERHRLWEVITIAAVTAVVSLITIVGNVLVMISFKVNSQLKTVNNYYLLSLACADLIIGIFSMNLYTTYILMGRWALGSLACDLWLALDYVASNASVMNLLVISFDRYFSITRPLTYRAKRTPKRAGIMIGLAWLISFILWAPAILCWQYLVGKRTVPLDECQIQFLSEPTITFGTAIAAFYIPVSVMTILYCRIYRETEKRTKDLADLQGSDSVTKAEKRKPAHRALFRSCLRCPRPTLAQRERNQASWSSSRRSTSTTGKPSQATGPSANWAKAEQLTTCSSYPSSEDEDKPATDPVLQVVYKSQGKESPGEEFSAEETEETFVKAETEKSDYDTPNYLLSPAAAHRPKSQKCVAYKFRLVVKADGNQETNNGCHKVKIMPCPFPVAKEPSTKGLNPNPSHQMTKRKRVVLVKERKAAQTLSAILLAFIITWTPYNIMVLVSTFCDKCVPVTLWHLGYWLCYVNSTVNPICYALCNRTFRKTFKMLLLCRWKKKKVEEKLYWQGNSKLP
CHRM5 PAM: positive allosteric modulators of human muscarinic M5 receptor; P08912; CHO-K1 hM5, Fluo-8 calcium, ACh EC20 PAM; 0% = ACh EC20, 100% = ACh EC100; activation, % at 3 µM; hit rate 0.3% among 360,000;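 active = activation above the run cutoff, the mean activation of all test compounds plus 3 SD, cut at about 18% in these data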
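Assay system – human M5 receptor in CHO-K1 cells · Read-out – % activation, ACh-normalized · Technique – Fluo-8 calcium fluorescence · Dosing – single-point, 3 µM nominal · Incubation – Fluo-8 loading 80 min at 37 °C plus 30 min room temperature · Repeats – singlicate, one well per test compound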
CHRM5 antagonist: blocks acetylcholine activation of human M5 receptor; inhibition, % at 3 µM; hit rate 0.59% among 360,000; CHO-hM5 cells, Fluo-8 calcium fluorescence, ACh EC80; AID 624040;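 active = inhibition above a per-plate cutoff, the mean of that plate's test compounds plus 3 SD, cut at about 27% in these data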;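 note: 0% = acetylcholine EC80 with DMSO and 100% = DMSO without agonist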
CHRM4 agonist: agonists of human muscarinic M4 receptor (CHRM4); CHO-K1 hM4/Gqi5, Fluo-8 calcium fluorescence; vehicle 0%, full acetylcholine response 100%; P08173; hit rate 0.14% among 360,000; activation, % at 3 µM;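 active = activation above the run mean over all test wells plus 3 SD, cut at about 32% in these data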;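 note: peak over basal fluorescence ratio per well then scaled between controls; 0% = DMSO wells and 100% = acetylcholine at EC100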
CHRM4 antagonist: blocks acetylcholine activation of human M4 receptor; P08173; CHO-hM4 cells, ACh EC80, Fluo-8 calcium fluorescence; inhibition, % at 3 µM; hit rate 0.73% among 360,000; AID 624125;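 active = inhibition above its plate's cutoff, the mean inhibition of sample wells plus 3 SD, cut at about 27% in these data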;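 note: 0% = acetylcholine EC80 with DMSO and 100% = DMSO without agonist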
An asterisk follows results filed as active. Most compounds without a hit are left out; they make up all but 1.9% or so of the library.

SMILES	M4 PAM	M5 ag	CHRM5 PAM	CHRM5 antagonist	CHRM4 agonist	CHRM4 antagonist
CC1(C)CCN2CCC(C)(C)c3c(O)ccc1c32	-13	95*	-16	41*	30	26
CCOC(=O)Cn1nc(C)n(-c2ccc(C(C)(C)C)cc2)c1=O	9	1	21*	6	0	-3
COc1ccc(CCNC(=O)c2sc(=S)n(C)c2N)cc1	-7	2	-13	9	6	4
O=C(Nc1ccccc1C(=O)O)c1cccc(NC(=O)c2ccc(Br)o2)c1	18*	4	0	-5	-1	-7
CN1CCN(CCCNC(=O)CCN2C(=O)COc3ccccc32)CC1	1	-5	1	8	1	-3
CN(CC#CC(O)(c1ccccc1)c1ccccc1)C(C)(C)C	-16	-20	-35	77*	1	92*
O=[N+]([O-])c1ccc(N/N=C/c2c[nH]c3ccccc23)cc1	-10	3	-18	28*	17	21
Cc1cc(C)cc(C(=O)NCC(=O)OCC(=O)NCC(F)(F)F)c1	2	1	18*	-9	1	12
CC1(C(=O)N2CCCCC2)CCN1C(=O)Cc1ccc(-c2ccccc2)cc1 (stereo not drawn)	7	2	-3	-7	3	-16
COc1ccccc1C(C(=O)c1ccccc1)c1ccc(O)cc1 (stereo not drawn)	1	-4	-9	11	1	-4
CC(C)CC(=O)Nc1cccc(C(=O)Nc2ccccc2C(=O)O)c1	30*	0	7	-5	-2	-22
Cc1cc(=O)n(-c2ccc3ccccc3n2)[nH]1	34*	1	3	-2	0	19
CCCc1nn2c(=O)cc(COc3ccc(NC(=O)c4ccco4)cc3)nc2s1	-4	-3	1	0	1	12
O=S(=O)(c1cccc2cnccc12)N1CCCNCC1	-3	-1	-4	4	1	-2
CN1CCc2nc3ccc(Cl)cc3c(-c3ccccc3Cl)c2C1	-17	-8	-18	66*	0	70*
O=C(C1CCCCC1)N1CCN=C1SCc1cccnc1	-2	1	-3	0	1	-5
Cc1ccc(OCCCN2CCC(C(O)(c3ccccc3)c3ccccc3)CC2)cc1	-14	2	-24	77*	25	62*
CCN1/C(=C\c2ccc3cc(C)ccc3[n+]2CC)Sc2cc(C)c(C)cc21	-9	9	-23	42*	8	20
CC(=NNc1nc2ccccc2s1)c1ccncn1	-2	14	-1	15	23	58*
O=C(Nc1cccnc1)Nc1ccccc1Cl	9	1	-3	0	0	-5
COCCN(C(=O)c1sc2ccccc2c1Cl)c1c(N)n(CC(C)C)c(=O)[nH]c1=O	5	3	10	2	1	-7
COc1ccc(C(=O)NC(=S)NNC(=O)c2ccccc2C)cc1	-51	59*	-27	28*	123*	12
O=C1CCCN1c1ccc(S(=O)(=O)Nc2cccnc2)cc1	6	-8	1	-9	1	3
CCOC(=O)c1c(-c2ccc(C)cc2)csc1NC(=O)/C(C#N)=C/c1ccc(O)c(OC)c1	1	5	8	-13	3	2
CCOC(=O)C1(CCOc2ccccc2)CCN(Cc2ccc(OCCO)cc2)CC1	-5	-20	-5	3	3	1
SMILES	M4 PAM	M5 ag	CHRM5 PAM	CHRM5 antagonist	CHRM4 agonist	CHRM4 antagonist
O=C(Nc1ccncc1)Nc1cccc(F)c1	-3	4	2	5	13	3
COc1cc(CNCc2ccccn2)ccc1OCc1ccc(Cl)cc1Cl	-21	-2	-6	11	23	33*
COc1ccc(OC)c(/C=C2/Sc3ccccc3C2=O)c1	-5	63*	-23	43*	27	19
CCN(CC(=O)NCc1ccc(Cl)cc1)C(=O)CCOc1ccc(C)cc1	-3	-6	-6	-1	1	-11
CCCOc1ccc(C(=O)N2CCCC2C(=O)O)cc1 (stereo not drawn)	19*	2	-2	-3	3	-6
CCCCN(C)C(=O)c1cccc(OC2CCN(CC(C)(C)C)CC2)c1	-3	-21	-5	2	2	2
CNC(=O)C(=O)Nc1nc(C23CC4CC(CC(C4)C2)C3)cs1	3	-4	19*	-9	1	1
C=CCN1C(=O)C2(OCCCO2)c2cc(Cl)ccc21	-5	1	-4	5	-1	13
Nc1c(C(=O)CSc2n[nH]c(-c3ccccc3Br)n2)c(=O)[nH]c(=O)n1C1CC1	1	0	-1	0	0	0
Cn1c(CC(=O)Nc2ccccc2)cc2ccccc21	-10	0	-1	15	2	-1
CCOC(=O)CCc1c(C)n(CC)c2cc(-c3ccccc3OC)nn2c1=O	19*	-9	13	0	-1	-9
CCOC(=O)CSc1nc(-c2ccccc2)nc2ccc(F)cc12	28*	3	4	-7	1	8
COc1cc([N+](=O)[O-])ccc1NC(=O)NCC1CCN(Cc2ccc(Cl)cc2)CC1	-20	-5	-23	17	29	32*
CC(=O)N1CCN(S(=O)(=O)c2cccc(C(=O)NCCC3=CCCCC3)c2)CC1	-4	-2	8	-7	4	-1
NC(=O)c1ccsc1NC(=O)CSc1ccccc1F	3	5	0	2	4	5
O=C(NCc1ccccc1)C1CCCN(c2ncnc3c2nc2n3CCCCC2)C1 (stereo not drawn)	-6	-5	-4	17	5	-7
Cc1ccc(S(=O)(=O)Oc2ccc(C)cc2/C=N/N=C2\NC(=O)C(C)S2)cc1 (stereo not drawn)	3	-9	18*	-14	0	7
COc1ccccc1Cn1c(C)c(C(=O)NCc2ccc(C#N)cc2)sc1=O	-18	28*	-13	11	37*	20
CCc1ccc(-c2cc(C)no2)cc1S(=O)(=O)NCCCN1CCN(c2ccccc2)CC1	-13	1	-15	29*	25	31*
